Test results taken from ChEMBL document CHEMBL3102806, “1,2,4-Triazole/oxime hybrids as new strategy for nitric oxide donors: Synthesis, anti-inflammatory, ulceroginicity and antiproliferative activities” (Eur J Med Chem, 2014).

Tests used:
T47D = assay: Growth inhibition of human T47D cells assessed as cell growth at 10^-5 M after 48 hrs by sulforhodamine B assay relative to control; format: functional; conditions: read-out: Activity
Procedure, shortened: (§1)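 NCI primary screen across about 60 human tumour cell lines. Single dose of 10^-5 M, cultures incubated 48 h, end point by sulforhodamine B protein staining read spectrophotometrically. Results are given as percent growth of treated cells relative to untreated control cells.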

[1] = Growth inhibition of human Hs 578T cells assessed as cell growth at 10^-5 M after 48 hrs by sulforhodamine B assay relative to control; format: functional; conditions: read-out: Activity
Procedure, shortened: (§2)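 NCI ~60 human tumour cell line screen. Single concentration of 10^-5 M added to cultures for 48 h. End point by sulforhodamine B protein staining read spectrophotometrically. Percent growth relative to untreated control cells.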

ACHN = assay: Growth inhibition of human ACHN cells assessed as cell growth at 10^-5 M after 48 hrs by sulforhodamine B assay relative to control; format: functional; conditions: read-out: Activity; procedure, shortened: as §2
SK-MEL-5 = assay: Growth inhibition of human SK-MEL-5 cells assessed as cell growth at 10^-5 M after 48 hrs by sulforhodamine B assay relative to control; format: functional; conditions: SK-MEL-5, 48 h, read-out: Activity; procedure, shortened: as §1
MDA-MB-435 = assay: Growth inhibition of human MDA-MB-435 cells assessed as cell growth at 10^-5 M after 48 hrs by sulforhodamine B assay relative to control; format: functional; conditions: MDA-MB-435, 48 h, read-out: Activity
Procedure, shortened: (§3)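 NCI primary screen, one-dose format across about 60 human tumour cell lines. Single addition at 10^-5 M with 48 h incubation; SRB protein-binding dye end point read spectrophotometrically. Reported as percent growth of treated cells versus untreated controls.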

SNB-19 = assay: Growth inhibition of human SNB19 cells assessed as cell growth at 10^-5 M after 48 hrs by sulforhodamine B assay relative to control; format: functional; conditions: SNB-19, 48 h, read-out: Activity; procedure, shortened: as §1
HCT-116 = assay: Growth inhibition of human HCT116 cells assessed as cell growth at 10^-5 M after 48 hrs by sulforhodamine B assay relative to control; format: functional; conditions: HCT-116, 48 h, read-out: Activity; procedure, shortened: as §2
[2] = Growth inhibition of human HCC2998 cells assessed as cell growth at 10^-5 M after 48 hrs by sulforhodamine B assay relative to control; format: functional; conditions: HCC 2998, 48 h, read-out: Activity; procedure, shortened: as §2
COLO 205 = assay: Growth inhibition of human COLO205 cells assessed as cell growth at 10^-5 M after 48 hrs by sulforhodamine B assay relative to control; format: functional; conditions: COLO 205, 48 h, read-out: Activity; procedure, shortened: as §2
[3] = Induction of nitric oxide release in phosphate buffer at 10^-4 M at pH 7.4 after 5 hrs by Griess colorimetric method in presence of N-acetylcysteine; format: physicochemical; conditions: pH 7.4, 5 h, 100 µM
Procedure, shortened: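 Final drug concentration 10^-4 M, added from DMF into 1:1 50 mM phosphate buffer (pH 7.4)/MeOH containing 5 × 10^-4 M N-acetylcysteine, at 37 °C. Nitrite read with Griess reagent after 10 min at room temperature, absorbance at 546 nm. Calibration with sodium nitrite standards (10–80 nmol/ml). Reported as mol NO per mol, n = 4 reaction mixtures.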

[4] = Induction of nitric oxide release in HCl buffer at 10^-4 M at pH 1 after 1 hr by Griess colorimetric method in presence of N-acetylcysteine; format: physicochemical; conditions: pH 1, 1 h, 100 µM
Procedure, shortened: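 Same Griess nitrite procedure at 10^-4 M final drug with N-acetylcysteine at 37 °C, but with 0.1 N HCl (pH 1) in place of the pH 7.4 phosphate buffer. Absorbance at 546 nm against a sodium nitrite calibration curve.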

Rattus norvegicus [5] = assay: Antiinflammatory activity in albino rat assessed as inhibition of carrageenan-induced paw edema at 0.28 mmol/kg, po administered 30 mins prior to carrageenan-challenge measured after 1 hr relative to control; format: functional
Procedure, shortened: (§4)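 Male albino rats in groups of four were fasted 24 h with water allowed. Dosing was oral at 0.28 mmol/kg, suspended in 0.5% w/v CMC; controls got CMC alone. After 30 min, 0.1 ml of 1% carrageenan in saline went subplantar into the right hind paw and saline into the left. Paw thickness was read by caliper before and at 1–5 h. % inhibition = [(VR−VL)control−(VR−VL)treated]/(VR−VL)control ×100. Mean ± SEM, n = 4, one-way ANOVA vs control.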

Rattus norvegicus [6] = assay: Antiinflammatory activity in albino rat assessed as inhibition of carrageenan-induced paw edema at 0.28 mmol/kg, po administered 30 mins prior to carrageenan-challenge measured after 2 hrs relative to control; format: functional; procedure, shortened: as §4
Rattus norvegicus [7] = assay: Antiinflammatory activity in albino rat assessed as inhibition of carrageenan-induced paw edema at 0.28 mmol/kg, po administered 30 mins prior to carrageenan-challenge measured after 4 hrs relative to control; format: functional; procedure, shortened: as §4
Rattus norvegicus [8] = assay: Ulcerogenic activity in albino rat carrageenan-induced paw edema model assessed as ulcer index at 0.28 mmol/kg, po (reference value: 0.60 +/- 0.05); format: toxicity, organism-based; conditions: in vivo
Procedure, shortened: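 Rats given the compound orally at 0.28 mmol/kg, suspended in 0.5% aqueous CMC; vehicle-only control, n = 4 per group. Gastric ulcers graded by area: I (<1 mm²), II (1–3 mm²), III (>3 mm²). Ulcer index = 1×(level I count) + 2×(level II) + 3×(level III). Mean ± SEM, one-way ANOVA versus control.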

HOP-62 = assay: Growth inhibition of human HOP62 cells assessed as cell growth at 10^-5 M after 48 hrs by sulforhodamine B assay relative to control; format: functional; conditions: HOP-62, 48 h, read-out: Activity; procedure, shortened: as §2
NCI-H23 = assay: Growth inhibition of human NCI-H23 cells assessed as cell growth at 10^-5 M after 48 hrs by sulforhodamine B assay relative to control; format: functional; conditions: NCI-H23, 48 h, read-out: Activity; procedure, shortened: as §3
A549 = assay: Growth inhibition of human A549/ATCC cells assessed as cell growth at 10^-5 M after 48 hrs by sulforhodamine B assay relative to control; format: functional; conditions: A549, 48 h, read-out: Activity; procedure, shortened: as §2
[9] = Growth inhibition of human EKVX cells assessed as cell growth at 10^-5 M after 48 hrs by sulforhodamine B assay relative to control; format: functional; conditions: read-out: Activity; procedure, shortened: as §2
M14 = assay: Growth inhibition of human M14 cells after 48 hrs by sulforhodamine B assay; format: functional; conditions: M14, 48 h
Procedure, shortened: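 NCI 60-cell-line panel (nine tumour subpanels), five-dose format: 10-fold dilutions from 10^-4 to 10^-8 M, 48 h continuous exposure, SRB protein stain. Percent growth at each level is derived from time-zero, untreated control and treated absorbances. GI50 is the concentration where [(Ti−Tz)/(C−Tz)]×100 = 50. Values outside the tested range are reported as above or below the limit.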

U-251 = assay: Growth inhibition of human U251 cells after 48 hrs by sulforhodamine B assay; format: functional; conditions: U-251, 48 h
Procedure, shortened: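 NCI 60-cell-line panel, five-dose run at 10-fold dilutions from 10^-4 to 10^-8 M, 48 h continuous exposure. Viability by SRB protein stain. Percent growth is taken from time-zero, untreated-control and treated absorbances. GI50 is the concentration giving a 50% lower net protein increase than in control cells. TGI is taken at Ti = Tz, LC50 at a 50% loss of initial protein.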

[10] = read-out: LC50 (the source's name)

C/C(=N\O)c1ccc(NC(=O)CSc2nnc(-c3ccccc3)n2-c2ccccc2)cc1
growth at 10 µM (T47D): 92%
growth at 10 µM [1]: 79.6%
growth at 10 µM (ACHN): 85.7%
growth at 10 µM (SK-MEL-5): 94.5%
growth at 10 µM (MDA-MB-435): 118%
growth at 10 µM (SNB-19): 45.8%
growth at 10 µM (HCT-116): 97.5%
growth at 10 µM [2]: 28.6%
growth at 10 µM (COLO 205): 91.1%
Activity [3]: 0.14 mol/mol
Activity [4]: Not Active
inhibition in vivo at 280 µmol/kg (Rattus norvegicus [5]): 50%
inhibition in vivo at 280 µmol/kg (Rattus norvegicus [6]): 52%
inhibition in vivo at 280 µmol/kg (Rattus norvegicus [7]): 67%
UI (Rattus norvegicus [8]): 0.95
growth at 10 µM (HOP-62): 64.7%
growth at 10 µM (NCI-H23): 76.6%
growth at 10 µM (A549): 81.9%
growth at 10 µM [9]: 91.9%

COc1ccc(-c2nnc(SCC(=O)Nc3ccc(/C(C)=N/O)cc3)n2-c2ccccc2)cc1OC
growth at 10 µM (T47D): 68%
growth at 10 µM [1]: 42.8%
growth at 10 µM (ACHN): 75.5%
growth at 10 µM (SK-MEL-5): 94.6%
growth at 10 µM (MDA-MB-435): 104%
growth at 10 µM (SNB-19): 75.8%
growth at 10 µM (HCT-116): 69.2%
growth at 10 µM [2]: 94%
growth at 10 µM (COLO 205): 99.1%
Activity [3]: 0.35 mol/mol
Activity [4]: Not Active
inhibition in vivo at 280 µmol/kg (Rattus norvegicus [5]): 57%
inhibition in vivo at 280 µmol/kg (Rattus norvegicus [6]): 63%
inhibition in vivo at 280 µmol/kg (Rattus norvegicus [7]): 79%
UI (Rattus norvegicus [8]): 1.11
growth at 10 µM (HOP-62): -26.4%
growth at 10 µM (NCI-H23): 68.8%
growth at 10 µM (A549): 70.7%
growth at 10 µM [9]: 71.1%
GI50 (M14): 97.4 µM
TGI (M14): > 100 µM
CC50 (M14; [10]): > 100 µM
GI50 (U-251): 3.62 µM
TGI (U-251): 19.6 µM
CC50 (U-251; [10]): > 100 µM
